Key:
[1] = target: T1, Human immunodeficiency virus type 1 reverse transcriptase (Human immunodeficiency virus 1, UniProt Q72547); assay: Inhibition of RNase H activity of full length recombinant HIV1 reverse transcriptase assessed as reduction in nonspecific internal cleavage using HTS1 substrate; conditions: read-out: IC50
Summary of the method: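 Recombinant p66/p51 RT heterodimer. Fluorescent RNA/DNA duplex substrate HTS-1 measures internal cleavage. IC50 is the mean of at least three independent experiments.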

[2] = target: T1, Human immunodeficiency virus type 1 reverse transcriptase; assay: Inhibition of RNase H activity of full length recombinant HIV1 reverse transcriptase assessed as reduction in DNA 3'-end cleavage using HTS2 substrate
Summary of the method: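 Recombinant p66/p51 RT heterodimer. Fluorescent RNA/DNA duplex substrate HTS-2 reports DNA 3′-end-directed (polymerase-dependent) cleavage. IC50 is the mean of at least three independent experiments.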

[3] = target: T1, Human immunodeficiency virus type 1 reverse transcriptase; assay: Inhibition of RNase H activity of full length recombinant HIV1 reverse transcriptase assessed as reduction in RNA 5'-end directed cleavage using HTS3 substrate
[4] = target: T1, Human immunodeficiency virus type 1 reverse transcriptase; assay: Inhibition of polymerase activity of HIV1 reverse transcriptase using poly(rA)-oligo(dT)16 and [3H]-TTP incubated for 20 mins by liquid scintillation spectrometry
Summary of the method: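 Reaction mix: 10 µM [3H]-TTP, 40 nM poly(rA)-oligo(dT)16, 50 mM Tris-HCl pH 7.4 (37°C), 60 mM KCl, 5 mM MgCl2. Started with 10 nM RT; 20 min at 37°C. Quenched in ice-cold 10% TCA with 20 mM sodium pyrophosphate, then glass-fibre filtered and washed with TCA and ethanol. Label incorporation read by liquid scintillation.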

[5] = target: T1, Human immunodeficiency virus type 1 reverse transcriptase; assay: Inhibition of re-constituted HIV1 reverse transcriptase RNase H domain fragment
Summary of the method: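 Secondary check using a catalytically active, isolated HIV RNase H domain fragment (reconstituted) with duplex substrate HTS-1.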

[6] = Toxicity against human HeLa P4/R5 cells; type: cell-based

Row | Compound | IC50 [1] [µM] | IC50 ([2]; read-out: IC50) [µM] | IC50 ([3]; read-out: IC50) [µM] | IC50 ([4]; read-out: IC50) [µM] | IC50 ([5]; read-out: IC50) [µM] | IC50 [4] | CC50 [6] [µM] | IC50 [2] | IC50 [3] | IC50 [5]
1 | O=c1cc(Nc2ccc(-c3ccc(O)cc3)cc2)[nH]c(=O)n1O | 0.18 | 0.45 | 0.37 | 0.82 | – | – | – | – | – | –
2 | Cn1c(Nc2ccc(-c3ccccc3)cc2)cc(=O)n(O)c1=O | 0.8 | 3.5 | 5.1 | – | 1.7 | Not Active | 6 | – | – | –
3 | COc1ccc(-c2ccc(Nc3cc(=O)n(O)c(=O)n3C)cc2)c(OC)c1 | 1.5 | 4.3 | 5.3 | – | – | Not Active | – | – | – | –
4 | Cn1c(Nc2ccc(-c3ccc(C#N)cc3)cc2)cc(=O)n(O)c1=O | 1.1 | 2.6 | 3.7 | 3.3 | 1 | – | 12 | – | – | –
5 | O=c1cc(Nc2cccc(-c3ccc(Cl)cc3)c2)[nH]c(=O)n1O | 0.22 | 0.45 | 0.37 | 0.86 | – | – | – | – | – | –
6 | COc1cccc(-c2ccccc2Oc2cc(=O)n(O)c(=O)n2C)c1 | 5.7 | – | – | – | 12 | Not Active | 6 | Not Active | Not Active | –
7 | Cc1ccc(-c2cccc(Nc3cc(=O)n(O)c(=O)n3C)c2)cc1 | 1.7 | 7.2 | 6.2 | 17 | – | – | – | – | – | –
8 | Cn1c(Oc2ccc(-c3cccc(C#N)c3)cc2)cc(=O)n(O)c1=O | 1.9 | 13 | 11 | – | – | Not Active | – | – | – | –
9 | Cn1c(Nc2ccc(-c3ccc(C(F)(F)F)cc3)cc2)cc(=O)n(O)c1=O | 3.6 | 8.9 | 6.6 | – | 2.2 | Not Active | 10 | – | – | –
10 | Cn1c(Oc2ccccc2-c2ccccc2O)cc(=O)n(O)c1=O | 11 | – | – | – | – | Not Active | – | Not Active | Not Active | –
11 | COc1ccccc1-c1cccc(Nc2cc(=O)n(O)c(=O)n2C)c1 | 1.2 | 2.1 | 3.8 | 6.6 | 1 | – | 6 | – | – | –
12 | Cn1c(Oc2cccc(-c3cccc(C#N)c3)c2)cc(=O)n(O)c1=O | 0.9 | 6.7 | 4.6 | – | – | Not Active | – | – | – | –
13 | Cn1c(Nc2cccc(-c3cncnc3)c2)cc(=O)n(O)c1=O | 1.4 | 4.1 | 3.9 | – | 0.9 | Not Active | > 25 | – | – | –
14 | Cn1c(Oc2ccccc2-c2ccc(Cl)cc2)cc(=O)n(O)c1=O | 3.3 | – | 13 | 14 | – | – | – | Not Active | – | –
15 | Cn1c(Oc2cccc(-c3ccc(C#N)cc3)c2)cc(=O)n(O)c1=O | 1.2 | 6.9 | 3.9 | – | – | Not Active | – | – | – | –
16 | Cn1c(Nc2cccc(-c3ccc(C#N)cc3)c2)cc(=O)n(O)c1=O | 0.7 | 2.3 | 3.4 | 5 | 1 | – | 10 | – | – | –
17 | COc1ccc(-c2cccc(Nc3cc(=O)n(O)c(=O)n3C)c2)c(OC)c1 | 1 | 2.1 | 4.2 | 6.3 | 1.1 | – | 6 | – | – | –
18 | COc1cc(OC)cc(-c2ccc(Nc3cc(=O)n(O)c(=O)n3C)cc2)c1 | 1.6 | 7.2 | 9.2 | 6.5 | 1.8 | – | 15 | – | – | –
19 | COc1cccc(-c2cccc(Oc3cc(=O)n(O)c(=O)n3C)c2)c1 | 1 | 17 | 9.4 | – | 3.6 | Not Active | 5 | – | – | –
20 | Cc1noc(C)c1-c1ccccc1Nc1cc(=O)n(O)c(=O)n1C | 6.6 | – | – | – | – | Not Active | – | Not Active | Not Active | –
21 | COc1cc(OC)cc(-c2cccc(Nc3cc(=O)n(O)c(=O)n3C)c2)c1 | 0.6 | 2.8 | 4 | – | 1.4 | Not Active | 10 | – | – | –
22 | Cc1ccc(-c2ccc(Nc3cc(=O)n(O)c(=O)n3C)cc2)cc1 | 2.7 | 6.5 | 6.6 | – | 1.9 | Not Active | 5 | – | – | –
23 | O=c1cc(Nc2ccc(-c3ccccc3O)cc2)[nH]c(=O)n1O | 0.24 | 0.49 | 0.46 | 0.83 | – | – | – | – | – | –

Row | Compound | IC50 [1] [µM] | IC50 ([2]; read-out: IC50) [µM] | IC50 ([3]; read-out: IC50) [µM] | IC50 ([4]; read-out: IC50) [µM] | IC50 ([5]; read-out: IC50) [µM] | IC50 [4] | CC50 [6] [µM] | IC50 [2] | IC50 [3] | IC50 [5]
24 | O=c1cc(Nc2ccc(-c3ccc(Cl)cc3)cc2)[nH]c(=O)n1O | 0.47 | 0.66 | 0.6 | 0.99 | – | – | – | – | – | –
25 | Cn1c(Nc2cccc(-c3ccc(O)cc3)c2)cc(=O)n(O)c1=O | 0.75 | 3.8 | 2.7 | 12 | – | – | – | – | – | –
26 | Cn1c(Oc2ccc(-c3ccc(C#N)cc3)cc2)cc(=O)n(O)c1=O | 2.5 | 11 | 4.7 | – | – | Not Active | – | – | – | –
27 | COc1ccccc1-c1cccc(Oc2cc(=O)n(O)c(=O)n2C)c1 | 2.5 | – | 13 | – | 4.4 | Not Active | 6 | Not Active | – | –
28 | COc1cccc(OC)c1-c1cccc(Nc2cc(=O)n(O)c(=O)n2C)c1 | 1.9 | 6.9 | 4.5 | – | 1.2 | Not Active | 8 | – | – | –
29 | COc1ccc(-c2cccc(Nc3cc(=O)n(O)c(=O)n3C)c2)cc1OC | 0.5 | 2.2 | 3 | 5.8 | 0.9 | – | 10 | – | – | –
30 | COc1ccccc1-c1ccc(Nc2cc(=O)n(O)c(=O)n2C)cc1 | 2.8 | 9.3 | 8.9 | – | – | Not Active | – | – | – | –
31 | Cn1c(Oc2cccc(-c3ccc(C(F)(F)F)cc3)c2)cc(=O)n(O)c1=O | 9.5 | – | – | – | – | Not Active | > 25 | Not Active | Not Active | Not Active
32 | O=c1nc(Nc2ccc(-c3cnc4ccccc4c3)cc2)c2cccnc2n1O | – | – | – | – | – | – | 2 | – | – | –
33 | O=c1cc(Nc2ccc(-c3cccc(O)c3)cc2)[nH]c(=O)n1O | 0.22 | 0.43 | 0.4 | 0.79 | – | – | – | – | – | –
34 | Cn1c(Oc2ccc(-c3ccc(Cl)cc3)cc2)cc(=O)n(O)c1=O | 2.4 | – | 11 | – | – | Not Active | – | Not Active | – | –
35 | COc1cccc(-c2ccc(Nc3cc(=O)n(O)c(=O)n3C)cc2)c1 | 0.8 | 3.5 | 5.1 | – | 1.7 | Not Active | 6 | – | – | –
36 | Cn1c(Oc2ccc(-c3ccncc3)cc2)cc(=O)n(O)c1=O | 3.7 | – | 10 | – | – | Not Active | – | Not Active | – | –
37 | COc1ccc(-c2cccc(Nc3cc(=O)n(O)c(=O)n3C)c2)cc1 | 0.5 | 2.6 | 3.1 | 3.6 | 1.1 | – | 3 | – | – | –
38 | Cn1c(Oc2ccc(-c3ccccc3)cc2)cc(=O)n(O)c1=O | 1.9 | 5.3 | 6 | – | 2.1 | Not Active | 5 | – | – | –
39 | COc1ccc(-c2cccc(Oc3cc(=O)n(O)c(=O)n3C)c2)cc1 | 0.4 | 4 | 4.7 | – | 1.8 | Not Active | 2.5 | – | – | –
40 | COc1ccccc1-c1ccccc1Oc1cc(=O)n(O)c(=O)n1C | 8.1 | – | – | – | 13 | Not Active | 8 | Not Active | Not Active | –
41 | Cn1c(Oc2ccccc2-c2ccc(C(F)(F)F)cc2)cc(=O)n(O)c1=O | 3.9 | – | 21 | – | 5.1 | Not Active | 6 | Not Active | – | –
42 | COc1ccccc1-c1ccc(Oc2cc(=O)n(O)c(=O)n2C)cc1 | 2.8 | – | 22 | – | 6.2 | Not Active | 5 | Not Active | – | –
43 | Cn1c(Oc2ccc(-c3ccc(C(F)(F)F)cc3)cc2)cc(=O)n(O)c1=O | 6.2 | – | – | – | – | Not Active | – | Not Active | Not Active | –
44 | COc1ccc(-c2ccc(Oc3cc(=O)n(O)c(=O)n3C)cc2)cc1 | 1.6 | 11 | 12 | – | 4.7 | Not Active | 6 | – | – | –
45 | O=c1cc(Nc2ccc(-c3ccccc3)cc2)[nH]c(=O)n1O | 0.25 | 0.3 | 0.3 | 2 | 0.15 | – | > 25 | – | – | –
46 | Cn1c(Oc2cccc(-c3ccccc3)c2)cc(=O)n(O)c1=O | 1 | – | 15 | – | 3.9 | Not Active | 3 | Not Active | – | –

Reference: ChEMBL document CHEMBL4428027, “3-Hydroxypyrimidine-2,4-diones as Selective Active Site Inhibitors of HIV Reverse Transcriptase-Associated RNase H: Design, Synthesis, and Biochemical Evaluations” (J Med Chem, 2016)
